Experimental data collected from several papers.
Target: Serine/threonine-protein kinase SIK2 (SIK2, Homo sapiens, UniProt Q9H0K1)

Compound	assay	conditions	quantity	value
Cc1nc(C2CCN(C(=O)c3ccc(OC(F)(F)F)cc3N)CC2)c2ncc(N3CCN(C)CC3)cc2n1	cell-free assay, competition with immobilised ligand	1 µM	remaining binding	100%
Cc1sc(C(=O)NC2COC2)cc1-n1cc(NC(=O)Nc2c(F)cccc2Cl)cn1	enzyme activity, inhibitor	10 µM	remaining activity	89.8%
CN([C@@H]1CCc2c(CC(=O)O)c3cc(S(C)(=O)=O)ccc3n2C1)S(=O)(=O)c1ccc(F)cc1	cell-free assay, competition with immobilised ligand	1 µM	remaining binding	93%
CC(C)(C)c1nc2c(s1)c1nc(N)ncc1c1ccc(NS(=O)(=O)c3c(F)cccc3F)c(F)c12	enzyme activity, inhibitor, radiometric	1 µM	remaining activity	101%
COc1cc(/C=C/C(=O)CC(=O)/C=C/c2ccc(O)c(OC)c2)ccc1O	enzyme activity, inhibitor	1 µM	activity vs control	83%
C[S+]([O-])c1ccc(-c2nc(-c3ccncc3)c(-c3ccc(F)cc3)[nH]2)cc1 (stereo not drawn)	cell-free assay	0.5 µM	remaining signal	82.1%
O=C1CCc2cc(Nc3cc(OC4CCOCC4)c([N+](=O)[O-])cc3Cl)ccc2N1	cell-free assay, competition with immobilised ligand	1 µM	remaining binding	100%
N#CCCc1ccc2c(c1)-c1[nH]c3ccc([N+](=O)[O-])cc3c1CC(=O)N2	cell-free assay	0.5 µM	remaining signal	44.2%
CC(=O)C1=C(C)N(c2cccc(C(F)(F)F)c2)C(=O)N[C@@H]1c1ccc(C#N)nc1	cell-free assay, competition with immobilised ligand	1 µM	remaining binding	87.8%
FC(F)(F)Oc1cccc(-c2cnc3ccc(-c4ccncc4)nn23)c1	enzyme activity, inhibitor, radiometric	1 µM	activity vs control	68%
COc1cc(-c2cc(-c3ccc(N4CCNCC4)cc3)cnc2N)cc(OC)c1OC	enzyme activity, inhibitor	0.1 µM	inhibition	66%
CCCS(=O)(=O)Nc1ccc(F)c(C(=O)c2c[nH]c3ncc(-c4ccc(Cl)cc4)cc23)c1F	enzyme activity, inhibitor	1 µM	inhibition	< 10%
O=C1NC(=O)c2cc(Nc3ccc(F)cc3)c(Nc3ccc(F)cc3)cc21	cell-free assay	0.5 µM	remaining signal	103%
Cc1nccc(COC(=O)N2C[C@@H]3[C@@H](CNC(=O)c4ccc5[nH]nnc5c4)[C@@H]3C2)n1	cell-free assay, competition with immobilised ligand	1 µM	remaining binding	92%
COc1cc2ncnc(Nc3ccc(Oc4ccccc4)cc3C)c2cc1OC	enzyme activity, inhibitor	1 µM	inhibition	3%
O=C(Nc1cnn(-c2csc(C(=O)NC3COC3)c2)c1)Nc1ccccc1Cl	enzyme activity, inhibitor	5 µM	remaining activity	97%
O=C(NCCCC1CCCCC1)c1ccc(CNC(=O)c2cnn(-c3ccccc3)c2C(F)(F)F)cc1	cell-free assay, competition with immobilised ligand	0.1 µM	remaining binding	100%
COc1cc(Cl)c(C(=O)N[C@@H](CN[C@H]2CC[C@@H](N)CC2)Cc2ccc(C#N)cc2)cc1-c1ccc(CN[C@H](C)c2ccc(C)cc2)o1	enzyme activity, inhibitor	1 µM	remaining activity	96%
